Bounds are passed on as bounds.

From ChEMBL document CHEMBL1137343, “4-arylazo-3,5-diamino-1H-pyrazole CDK inhibitors: SAR study, crystal structure in complex with CDK2, selectivity, and cellular effects” (J Med Chem, 2006) come the findings set out here.

Assay [1] addresses T1, Cyclin-dependent kinase 2/cyclin E (Homo sapiens, UniProt P24941). Description: Inhibition of CDK2/Cyclin E in presence of 15 uM ATP. The class given is protein-complex assay.
Assay [2] relates to MCF7. In words: Antiproliferative activity against MCF7 cell line. In kind it is functional, cell-based. The following applies: Homo sapiens. The method in brief:
(§1)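 Cells grown in DMEM with 10% FCS, glutamine and penicillin/streptomycin at 37 °C, seeded in 96-well plates and preincubated 12 h. Compounds were added in 6-fold dilutions (1-100 µM) for 72 h. IC50 taken from dose-response curves.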

The test system of assay [3] is HOS. Description: Antiproliferative activity against HOS cell line. The class given is functional, cell-based. The following applies: Homo sapiens. The method in brief: as §1
Assay [4] relates to G-361. Description: Antiproliferative activity against G361 cell line. The class given is functional, cell-based. The following applies: Homo sapiens. The gist of the method:
as §1

Assay [5] deals with K562. Description: Antiproliferative activity against K562 cell line. In kind it is functional, cell-based. The following applies: Homo sapiens. The gist of the method:
as §1

In assay [6] the test system is MCF7. Description: Viability of MCF7 cells at 100 uM. The class given is functional, Homo sapiens. The gist of the method:
(§2)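 Cells grown in DMEM with 10% FCS and 4 mM glutamine at 37 °C, plated in 96-well format, preincubated 12 h, then exposed 72 h. Live cells measured by Calcein AM (1 h) fluorescence at 485/538 nm; % viable cells given at 100 µM compound.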

Assay [7] relates to HOS. Description: Viability of HOS cells at 100 uM. The class given is functional, Homo sapiens. The method in brief:
as §2

Assay [8] deals with G-361. Description: Viability of G361 cells at 100 uM. In kind it is functional, Homo sapiens. The method in brief:
as §2

The subject of assay [9] is K562. Description: Viability of K562 cells at 100 uM. In kind it is functional, Homo sapiens. The method in brief: as §2
In assay [10] the target is T1, Cyclin-dependent kinase 2/cyclin E. Description: Inhibition of CDK2/Cyclin E in presence of 100 uM ATP. The class given is protein-complex assay.
For assay [11], the target named is Cyclin-dependent kinase 1/cyclin B (Homo sapiens, UniProt P06493). In words: Inhibition of CDK1/Cyclin B in presence of 100 uM ATP. The class given is protein-complex assay.
For assay [12], the target named is Cyclin-dependent kinase 2/cyclin A (Homo sapiens, UniProt P24941). Description: Inhibition of CDK2/Cyclin A in presence of 100 uM ATP. The class given is protein-complex assay.
Assay [13] concerns the target Cyclin-dependent kinase 4/cyclin D1 (Homo sapiens, UniProt P11802). In words: Inhibition of CDK4/Cyclin D1 in presence of 100 uM ATP. In kind it is protein-complex assay.
Assay [14] deals with Cyclin-dependent kinase 7/ cyclin H (Homo sapiens, UniProt P50613). Description: Inhibition of CDK7/Cyclin H in presence of 100 uM ATP. In kind it is protein-complex assay.
Cyclin-dependent kinase 7/ cyclin H, sequence (P51946 whole entry): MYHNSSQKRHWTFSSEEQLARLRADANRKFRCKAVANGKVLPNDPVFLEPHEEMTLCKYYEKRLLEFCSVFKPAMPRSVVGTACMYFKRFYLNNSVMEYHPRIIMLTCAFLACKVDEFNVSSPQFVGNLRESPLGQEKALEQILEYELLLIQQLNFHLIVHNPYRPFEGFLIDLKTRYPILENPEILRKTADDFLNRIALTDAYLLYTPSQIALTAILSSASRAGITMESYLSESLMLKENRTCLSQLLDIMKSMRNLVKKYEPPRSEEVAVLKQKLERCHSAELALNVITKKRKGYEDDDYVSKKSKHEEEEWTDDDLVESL
Cyclin-dependent kinase 7/ cyclin H, sequence (P50613 whole entry): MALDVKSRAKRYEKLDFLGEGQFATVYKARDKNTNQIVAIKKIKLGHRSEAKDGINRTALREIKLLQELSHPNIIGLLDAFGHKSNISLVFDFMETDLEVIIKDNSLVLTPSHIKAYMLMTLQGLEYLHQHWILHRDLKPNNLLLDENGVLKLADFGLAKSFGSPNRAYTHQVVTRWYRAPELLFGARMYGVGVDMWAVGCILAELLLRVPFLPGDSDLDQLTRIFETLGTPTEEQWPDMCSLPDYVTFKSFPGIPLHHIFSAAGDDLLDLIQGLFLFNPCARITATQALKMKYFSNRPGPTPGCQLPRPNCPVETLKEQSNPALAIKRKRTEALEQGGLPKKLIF
For the next assay, the target named is CDK9/cyclin T1 (Homo sapiens, UniProt P50750). Description: Inhibition of CDK9/Cyclin T1 in presence of 100 uM ATP. In kind it is protein-complex assay.
CDK9/cyclin T1, sequence (O60563 whole entry): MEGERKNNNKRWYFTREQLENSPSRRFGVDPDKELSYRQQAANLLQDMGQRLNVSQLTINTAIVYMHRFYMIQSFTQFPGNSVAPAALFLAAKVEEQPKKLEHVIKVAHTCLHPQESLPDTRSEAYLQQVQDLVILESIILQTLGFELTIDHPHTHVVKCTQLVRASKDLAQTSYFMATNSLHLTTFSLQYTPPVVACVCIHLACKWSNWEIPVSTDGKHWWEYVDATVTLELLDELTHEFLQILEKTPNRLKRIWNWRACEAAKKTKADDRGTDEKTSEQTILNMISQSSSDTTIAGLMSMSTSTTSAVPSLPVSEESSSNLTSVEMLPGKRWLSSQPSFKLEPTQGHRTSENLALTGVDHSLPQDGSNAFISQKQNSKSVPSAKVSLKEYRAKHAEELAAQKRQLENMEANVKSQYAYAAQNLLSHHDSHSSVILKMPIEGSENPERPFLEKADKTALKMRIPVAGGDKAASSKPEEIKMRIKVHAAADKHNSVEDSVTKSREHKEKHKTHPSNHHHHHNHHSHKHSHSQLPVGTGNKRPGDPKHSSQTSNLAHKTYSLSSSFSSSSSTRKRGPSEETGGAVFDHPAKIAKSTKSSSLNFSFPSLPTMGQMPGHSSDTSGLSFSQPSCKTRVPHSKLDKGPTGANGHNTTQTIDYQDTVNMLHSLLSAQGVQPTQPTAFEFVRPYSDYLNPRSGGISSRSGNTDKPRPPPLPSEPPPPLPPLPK
CDK9/cyclin T1, sequence (P50750 whole entry): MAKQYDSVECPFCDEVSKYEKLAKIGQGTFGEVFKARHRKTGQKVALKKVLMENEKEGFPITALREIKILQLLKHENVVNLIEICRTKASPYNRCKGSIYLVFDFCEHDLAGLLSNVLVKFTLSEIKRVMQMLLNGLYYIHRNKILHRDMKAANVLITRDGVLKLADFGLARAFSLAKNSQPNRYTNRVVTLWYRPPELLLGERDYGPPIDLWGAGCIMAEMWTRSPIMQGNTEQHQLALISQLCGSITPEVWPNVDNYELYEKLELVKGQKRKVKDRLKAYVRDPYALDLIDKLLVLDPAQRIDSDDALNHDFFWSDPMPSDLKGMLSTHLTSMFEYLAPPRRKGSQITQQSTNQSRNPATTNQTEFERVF

Cyclin-dependent kinase 4/cyclin D1, sequence (P11802 whole entry): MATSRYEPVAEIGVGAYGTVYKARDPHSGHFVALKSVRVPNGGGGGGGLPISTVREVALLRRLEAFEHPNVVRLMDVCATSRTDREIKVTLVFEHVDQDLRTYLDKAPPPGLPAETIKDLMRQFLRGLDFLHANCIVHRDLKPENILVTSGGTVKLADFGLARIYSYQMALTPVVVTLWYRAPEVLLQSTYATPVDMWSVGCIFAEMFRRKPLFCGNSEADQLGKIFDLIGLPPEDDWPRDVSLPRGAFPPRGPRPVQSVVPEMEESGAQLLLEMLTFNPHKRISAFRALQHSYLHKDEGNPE
Cyclin-dependent kinase 4/cyclin D1, sequence (P24385 whole entry, further chain): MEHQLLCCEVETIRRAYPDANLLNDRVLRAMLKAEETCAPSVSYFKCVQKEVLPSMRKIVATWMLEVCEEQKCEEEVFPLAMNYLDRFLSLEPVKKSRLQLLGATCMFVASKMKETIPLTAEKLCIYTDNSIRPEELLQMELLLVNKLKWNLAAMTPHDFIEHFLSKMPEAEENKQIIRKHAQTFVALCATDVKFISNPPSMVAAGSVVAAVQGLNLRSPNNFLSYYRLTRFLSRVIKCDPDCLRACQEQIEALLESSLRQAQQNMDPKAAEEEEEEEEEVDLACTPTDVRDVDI

As to `Nc1n[nH]c(N)c1/N=N/c1cccc(C(=O)O)c1`, the IC50 in [1] is 28 µM; in the assay on MCF7 [2], more than 100 µM; with HOS [3] it was more than 100 µM; with G-361 [4], more than 100 µM; with K562 [5], more than 100 µM. Moreover, the Activity was 102% in the assay on MCF7 [6], 94% with HOS [7], 93% in the assay with G-361 [8] and 84% with K562 [9].

Turning to `Nc1n[nH]c(N)c1/N=N/c1ccccc1[N+](=O)[O-]`, the IC50 in [1] is 6.1 µM; with MCF7 [2] it was more than 100 µM; with HOS [3], more than 100 µM; with G-361 [4], more than 100 µM; in the assay on K562 [5], 100 µM; in assay [10], 22 µM. The half-inhibitory concentration (IC50) in assay [11] amounted to 42 µM; in assay [12], 88 µM; in assay [13], 16 µM; in [14] it was 77 µM; at CDK9/cyclin T1, 5.6 µM. Besides, the Activity with MCF7 [6] is 62%; in the assay on HOS [7], 57%; with G-361 [8] it was 58%; with K562 [9], 48%.

With `Nc1n[nH]c(N)c1/N=N/c1ccc([N+](=O)[O-])cc1`, the IC50 in assay [1] was 40 µM; in the assay with MCF7 [2] it was more than 100 µM; with HOS [3], more than 100 µM; in the assay with G-361 [4], more than 100 µM; in the assay on K562 [5], 71 µM. Besides, the Activity in the assay on MCF7 [6] is 60%; in the assay with HOS [7], 80%; in the assay with G-361 [8], 61%; in the assay on K562 [9], 25%.

On to `Nc1n[nH]c(N)c1/N=N/c1cccc2c1CCCC2`, for which the half-inhibitory concentration (IC50) amounted to 15 µM in assay [1]; 81 µM with MCF7 [2]; 92 µM in the assay on HOS [3]; 77 µM in the assay on G-361 [4]; 55 µM in the assay with K562 [5]. The Activity was determined as 39% in the assay on MCF7 [6], 32% in the assay with HOS [7], 27% in the assay with G-361 [8] and 26% with K562 [9].

As to `Nc1n[nH]c(N)c1/N=N/c1cccc(O)c1`, the IC50 is 6 µM in assay [1]; more than 100 µM in the assay with MCF7 [2]; more than 100 µM in the assay on HOS [3]; more than 100 µM in the assay on G-361 [4]; more than 100 µM with K562 [5]; 51 µM in assay [10]. The IC50 is more than 100 µM in assay [11]; more than 100 µM in [12]; 56 µM in assay [13]; 82 µM in assay [14]; 1.5 µM at CDK9/cyclin T1. For the same compound, the Activity in the assay on MCF7 [6] is reported as 71%; in the assay on HOS [7] it was 83%; in the assay on G-361 [8] it was 70%; with K562 [9], 53%.

Turning to `Nc1n[nH]c(N)c1/N=N/c1cccc([N+](=O)[O-])c1`, the IC50 was 23 µM in assay [1]; 65 µM in the assay on MCF7 [2]; more than 100 µM in the assay on HOS [3]; more than 100 µM with G-361 [4]; 79 µM in the assay on K562 [5]; 68 µM in [10]. The IC50 in assay [11] was more than 100 µM; in assay [12], more than 100 µM; in assay [13], 70 µM; in [14], more than 100 µM; on CDK9/cyclin T1, 12.4 µM. Also, the Activity in the assay with MCF7 [6] worked out at 44%; with HOS [7] it was 95%; with G-361 [8], 69%; in the assay on K562 [9] it was 28%.

For the compound `Nc1n[nH]c(N)c1/N=N/c1cccc2ccccc12`, the IC50 in assay [1] was 10 µM; with MCF7 [2], more than 100 µM; with HOS [3], more than 100 µM; with G-361 [4] it was more than 100 µM; in the assay on K562 [5], 50 µM. Further, the Activity is reported as 56% in the assay with MCF7 [6], 79% with HOS [7], 55% in the assay with G-361 [8] and 7.7% in the assay on K562 [9].

Consider `Nc1n[nH]c(N)c1/N=N/c1ccccc1CO`, for which the IC50 in assay [1] was 17 µM; with MCF7 [2] it was more than 100 µM; in the assay on HOS [3], more than 100 µM; in the assay with G-361 [4], more than 100 µM; in the assay on K562 [5] it was more than 100 µM; in assay [10], 77 µM. In addition, the 50% inhibitory concentration (IC50) was more than 100 µM in [11]; more than 100 µM in assay [12]; more than 100 µM in assay [13]; more than 100 µM in assay [14]; 26 µM on CDK9/cyclin T1. Also, the Activity in the assay on MCF7 [6] is 51%; with HOS [7], 87%; in the assay on G-361 [8] it was 84%; in the assay on K562 [9], 86%.

On to `Nc1n[nH]c(N)c1/N=N/c1ccc(C(=O)O)cc1`, for which the IC50 (in assay [1]; in the assay on MCF7 [2]; in the assay on HOS [3]; in the assay on G-361 [4]; in the assay on K562 [5]) was more than 100 µM in each case. Also, the Activity in the assay with MCF7 [6] was found to be 97%; in the assay on HOS [7], 92%; in the assay with G-361 [8], 86%; in the assay on K562 [9] it was 96%.

For `Nc1n[nH]c(N)c1/N=N/c1ccccc1O`, the IC50 was 2.5 µM in assay [1]; more than 100 µM in the assay with MCF7 [2]; more than 100 µM in the assay on HOS [3]; more than 100 µM with G-361 [4]; more than 100 µM in the assay on K562 [5]. The Activity in the assay on MCF7 [6] was 72%; with HOS [7] it was 84%; in the assay with G-361 [8] it was 74%; in the assay on K562 [9], 72%.

As for `Nc1n[nH]c(N)c1/N=N/c1ccccc1`, the half-maximal inhibitory concentration (IC50) in assay [1] was 22 µM; in the assay with MCF7 [2], more than 100 µM; in the assay on HOS [3] it was more than 100 µM; in the assay on G-361 [4] it was more than 100 µM; in the assay on K562 [5], more than 100 µM; in assay [10] it was 100 µM. The IC50 in assay [11] was more than 100 µM; in assay [12] it was more than 100 µM; in assay [13], more than 100 µM; in assay [14], more than 100 µM; at CDK9/cyclin T1 it was 15 µM. For the same compound, the Activity in the assay on MCF7 [6] was 74%; in the assay with HOS [7], 83%; with G-361 [8] it was 75%; in the assay with K562 [9], 90%.

As to `Nc1n[nH]c(N)c1/N=N/c1ccccc1C(=O)O`, the IC50 in assay [1] is 92 µM; in the assay on MCF7 [2], more than 100 µM; in the assay with HOS [3], more than 100 µM; in the assay with G-361 [4], more than 100 µM; in the assay with K562 [5] it was more than 100 µM. Also, the Activity in the assay on MCF7 [6] is 97%; in the assay with HOS [7], 91%; in the assay with G-361 [8], 96%; in the assay with K562 [9], 89%.
